ChEMBL document CHEMBL1687851, “Dolabellanes with antibacterial activity from the brown alga Dilophus spiralis” (2011)
Converted amounts (≈) assume the structure as drawn.

What was measured:
Staphylococcus aureus [1] = test: Antibacterial activity against 5 x 10^5 CFU/ml macrolide-resistant Staphylococcus aureus RN4220 expressing MsrA macrolide efflux protein after 18 hrs by MTT assay; type: functional; details: RN4220, 18 h
Outline: (§1)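 Strains grown on nutrient agar 24 h at 37 °C; inoculum adjusted to 0.5 McFarland in normal saline. Compounds dissolved in DMSO, diluted in Mueller-Hinton broth to a 512 μg/mL starting concentration, then two-fold serially diluted in MHB supplemented with Mg2+ (10 mg/L) and Ca2+ (20 mg/L). Incubated 18 h at 37 °C; MIC read as lowest concentration with no visible growth, confirmed by MTT (20 min, 37 °C). Triplicates.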

Staphylococcus aureus [2] = test: Antibacterial activity against 5 x 10^5 CFU/ml Staphylococcus aureus ATCC 25923 after 18 hrs by MTT assay; details: ATCC 25923, 18 h
Staphylococcus aureus [3] = test: Antibacterial activity against 5 x 10^5 CFU/ml multi-drug-resistant Staphylococcus aureus XU212 expressing TetK tetracycline efflux protein after 18 hrs by MTT assay; type: functional; details: XU212, 18 h; outline: as §1
Staphylococcus aureus [4] = test: Antibacterial activity against 5 x 10^5 CFU/ml epidemic methicillin-resistant Staphylococcus aureus EMRSA-16 after 18 hrs by MTT assay; type: functional; details: EMRSA-16, 18 h; outline: as §1
Staphylococcus aureus [5] = test: Antibacterial activity against 5 x 10^5 CFU/ml epidemic methicillin-resistant Staphylococcus aureus EMRSA-15 after 18 hrs by MTT assay; type: functional; details: EMRSA-15, 18 h; outline: as §1
Staphylococcus aureus [6] = test: Antibacterial activity against 5 x 10^5 CFU/ml multi-drug-resistant Staphylococcus aureus SA1199B expressing NorA quinolone efflux protein after 18 hrs by MTT assay; type: functional; outline: as §1

Structure (SMILES)	MIC (Staphylococcus aureus [1])	MIC (Staphylococcus aureus [2])	MIC (Staphylococcus aureus [3])	MIC (Staphylococcus aureus [4])	MIC (Staphylococcus aureus [5])	MIC (Staphylococcus aureus [6])
C=C(C)[C@H]1CC[C@]2(C)C/C=C(\C)CC/C=C(\C)CC[C@@H]12	128 µg/mL (≈ 470 µM)	64 µg/mL (≈ 235 µM)	128 µg/mL (≈ 470 µM)	16 µg/mL (≈ 58.7 µM)	128 µg/mL (≈ 470 µM)	128 µg/mL (≈ 470 µM)
C=C(C)[C@H]1C[C@H](O)[C@]2(C)C/C=C(\C)CC/C=C(\C)CC[C@@H]12	64 µg/mL (≈ 222 µM)	128 µg/mL (≈ 444 µM)	64 µg/mL (≈ 222 µM)	8 µg/mL (≈ 27.7 µM)	64 µg/mL (≈ 222 µM)	32 µg/mL (≈ 111 µM)
C=C(C)[C@H]1CC(=O)[C@]2(C)C[C@@H]3O[C@@]3(C)CC/C=C(\C)CC[C@@H]12	128 µg/mL (≈ 423 µM)	> 128 µg/mL	> 128 µg/mL	> 128 µg/mL	> 128 µg/mL	> 128 µg/mL
C=C(C)[C@H]1C[C@H](OC(C)=O)[C@]2(C)C/C=C(\C)CC/C=C(\C)CC[C@@H]12	> 128 µg/mL	> 128 µg/mL	> 128 µg/mL	> 128 µg/mL	> 128 µg/mL	> 128 µg/mL
C/C1=C\CC[C@@H](C)/C=C/[C@@]2(C)CC[C@@H](C(C)(C)O)[C@@H]2CC1	64 µg/mL (≈ 220 µM)	64 µg/mL (≈ 220 µM)	64 µg/mL (≈ 220 µM)	16 µg/mL (≈ 55.1 µM)	64 µg/mL (≈ 220 µM)	64 µg/mL (≈ 220 µM)
CCn1cc(C(=O)O)c(=O)c2cc(F)c(N3CCNCC3)cc21 [NORFLOXACIN]	0.5 µg/mL (≈ 1.57 µM)	0.5 µg/mL (≈ 1.57 µM)	8 µg/mL (≈ 25.1 µM)	128 µg/mL (≈ 401 µM)	0.5 µg/mL (≈ 1.57 µM)	32 µg/mL (≈ 100 µM)
C=C(C)[C@H]1C[C@@H](O)[C@]2(C)C/C=C(\C)CC/C=C(\C)CC[C@@H]12	4 µg/mL (≈ 13.9 µM)	4 µg/mL (≈ 13.9 µM)	4 µg/mL (≈ 13.9 µM)	2 µg/mL (≈ 6.93 µM)	2 µg/mL (≈ 6.93 µM)	2 µg/mL (≈ 6.93 µM)
C=C(C)[C@H]1CC(=O)[C@]2(C)C/C=C(/C)CC[C@@H]3O[C@@]3(C)CC[C@@H]12	> 128 µg/mL	> 128 µg/mL	> 128 µg/mL	> 128 µg/mL	> 128 µg/mL	> 128 µg/mL
CC(=O)O[C@H]1C/C(C)=C/CC[C@@H](C)/C=C/[C@@]2(C)CC[C@@H](C(C)(C)O)[C@H]12	> 128 µg/mL	> 128 µg/mL	> 128 µg/mL	64 µg/mL (≈ 184 µM)	> 128 µg/mL	> 128 µg/mL
C=C(C)[C@H]1CC[C@]2(C)C/C=C(\C)CC[C@@H]3O[C@@]3(C)CC[C@@H]12	> 128 µg/mL	> 128 µg/mL	> 128 µg/mL	4 µg/mL (≈ 13.9 µM)	128 µg/mL (≈ 444 µM)	> 128 µg/mL
C/C1=C\C[C@@]2(C)CC[C@@](O)(C(C)C)[C@@H]2CC/C(C)=C/CC1	8 µg/mL (≈ 27.5 µM)	8 µg/mL (≈ 27.5 µM)	16 µg/mL (≈ 55.1 µM)	8 µg/mL (≈ 27.5 µM)	8 µg/mL (≈ 27.5 µM)	16 µg/mL (≈ 55.1 µM)
C=C(C)[C@H]1CC[C@]2(C)C[C@@H]3O[C@@]3(C)CC/C=C(\C)CC[C@@H]12	> 128 µg/mL	> 128 µg/mL	> 128 µg/mL	32 µg/mL (≈ 111 µM)	> 128 µg/mL	> 128 µg/mL
C=C(C)[C@@H]1CC(=O)[C@]2(C)C/C=C(\C)CC/C=C(\C)CC[C@@H]12	> 128 µg/mL	> 128 µg/mL	> 128 µg/mL	> 128 µg/mL	> 128 µg/mL	> 128 µg/mL
C/C1=C\C[C@@]2(C)CC[C@H](C(C)(C)O)[C@@H]2CC/C(C)=C/CC1	64 µg/mL (≈ 220 µM)	32 µg/mL (≈ 110 µM)	64 µg/mL (≈ 220 µM)	8 µg/mL (≈ 27.5 µM)	32 µg/mL (≈ 110 µM)	32 µg/mL (≈ 110 µM)
C=C(C)[C@H]1CC(=O)[C@]2(C)C/C=C(\C)CC[C@@H]3O[C@@]3(C)CC[C@@H]12	> 128 µg/mL	> 128 µg/mL	> 128 µg/mL	> 128 µg/mL	> 128 µg/mL	> 128 µg/mL
C=C(C)[C@H]1CC(=O)[C@]2(C)C/C=C(/C)CC/C=C(\C)CC[C@@H]12	> 128 µg/mL	> 128 µg/mL	> 128 µg/mL	> 128 µg/mL	> 128 µg/mL	> 128 µg/mL
C=C(C)[C@H]1CC(=O)[C@]2(C)C/C=C(\C)CC/C=C(\C)CC[C@@H]12	> 128 µg/mL	> 128 µg/mL	> 128 µg/mL	16 µg/mL (≈ 55.9 µM)	> 128 µg/mL	128 µg/mL (≈ 447 µM)
C=C(C)[C@@H]1CC[C@]2(C)/C=C/[C@H](C)CC/C=C(\C)CC[C@@H]12	> 128 µg/mL	> 128 µg/mL	> 128 µg/mL	> 128 µg/mL	> 128 µg/mL	> 128 µg/mL
C=C(C)[C@H]1C[C@H](OC(C)=O)[C@]2(C)C[C@@H]3O[C@@]3(C)CC/C=C(\C)CC[C@@H]12	64 µg/mL (≈ 185 µM)	32 µg/mL (≈ 92.3 µM)	128 µg/mL (≈ 369 µM)	32 µg/mL (≈ 92.3 µM)	128 µg/mL (≈ 369 µM)	64 µg/mL (≈ 185 µM)
